Experimental data gathered from unrelated publications.
Lines come from different studies, so protocols differ.
Observed: binding
USP7: Ubiquitin carboxyl-terminal hydrolase 7 (USP7, Homo sapiens, UniProt Q93009)
Tumor necrosis factor receptor superfamily member 9: Tumor necrosis factor receptor superfamily member 9 (Homo sapiens, UniProt Q07011)
MET: Hepatocyte growth factor receptor (MET, Homo sapiens, UniProt P08581)

CC[C@H](C)[C@H](NC(=O)[C@H](CC(C)C)NC(=O)CNC(=O)[C@@H](N)CCCCN)C(=O)N[C@@H](CC(=O)O)C(=O)N[C@@H](Cc1ccc(O)cc1)C(=O)N[C@@H](Cc1ccc(O)cc1)C(=O)N[C@@H](CC(C)C)C(=O)N[C@@H](CCSC)C(=O)N1CCC[C@H]1C(=O)N[C@@H](CO)C(=O)N[C@@H](CC(C)C)C(=O)N[C@@H](CO)C(=O)N[C@H](C(=O)N[C@H](C(=O)N[C@@H](CO)C(=O)N[C@@H](CCCNC(=N)N)C(=O)N[C@@H](CO)C(=O)NCC(=O)N[C@@H](CCCCN)C(=O)O)[C@@H](C)O)[C@@H](C)O — Kd (USP7; ITC; pH 8): 25.9 µM
CN1CN(c2ccccc2)C2(CCN(CCCC(=O)c3ccc(F)cc3)CC2)C1=O — Kd (D(2) dopamine receptor (Drd2, Rattus norvegicus, UniProt P61169); radioligand; cell membranes): 9e-05 µM
CCCC[C@@H]1NC(=O)[C@H](Cc2ccc(O)cc2)NC(=O)[C@@H]2CCCN2C(=O)[C@H](CC(=O)O)NC(=O)[C@H](C)NC(=O)[C@H](Cc2ccccc2)NC(=O)[C@@H]2CSCCC(=O)N3CN(CN(C3)C(=O)CCSCCC(=O)N[C@@H](CC(C)(C)C)C(=O)N3CCC[C@H]3C(=O)N[C@@H](CCC(=O)O)C(=O)N[C@H](CCCCNC(=O)CCc3cn(CCOCCOCCOCCOCCOCCC(=O)N[C@H]4CSCCC(=O)N5CN6CN(C5)C(=O)CCSC[C@H](NC(=O)[C@@H](CC(=O)O)NC(=O)[C@H](Cc5cccc7ccccc57)NC(=O)[C@@H]5CCCN5C4=O)C(=O)N[C@@H](CCSC)C(=O)N[C@@H](CCCCNC(=N)N)C(=O)N[C@@H](CC(=O)O)C(=O)N[C@@H](Cc4c[nH]c5ccccc45)C(=O)N[C@@H](CO)C(=O)N[C@@H]([C@@H](C)O)C(=O)N4CCC[C@H]4C(=O)N4C[C@H](O)C[C@H]4C(=O)N[C@@H](Cc4c[nH]c5ccccc45)C(=O)N[C@H](C(N)=O)CSCCC6=O)nn3)C(=O)N3CCC[C@H]3C(=O)N[C@@H](Cc3ccc(O)cc3)C(=O)N2)C(=O)CCSCCNC1=O — Kd (Tumor necrosis factor receptor superfamily member 9; SPR): 0.049 µM
CC(c1ccccc1)n1cc(-c2c(F)ccc3cn[nH]c23)c(=O)[nH]c1=O (stereo not shown) — Kd (MET): 0.398 µM
CCCC[C@@H]1NC(=O)[C@H](Cc2ccc(O)cc2)NC(=O)[C@@H]2CCCN2C(=O)[C@H](CC(=O)O)NC(=O)[C@H](C)NC(=O)[C@H](Cc2ccccc2)NC(=O)[C@@H]2CSCCC(=O)N3CN(CN(C3)C(=O)CCSC[C@@H](C(=O)N[C@@H](C)C(N)=O)NC1=O)C(=O)CCSC[C@H](NC(=O)[C@H](C)NC(C)=O)C(=O)N[C@@H]([C@@H](C)CC)C(=O)N[C@@H](CCC(=O)O)C(=O)N[C@@H](CCC(=O)O)C(=O)N[C@H](CCCCNC(=O)CCc1cn(CCOCCOCCOCCOCCOCCC(=O)N[C@H]3CSCCC(=O)N4CN5CN(C4)C(=O)CCSC[C@H](NC(=O)[C@@H](CC(=O)O)NC(=O)[C@H](Cc4cccc6ccccc46)NC(=O)[C@@H]4CCCN4C3=O)C(=O)N[C@@H](CCSC)C(=O)N[C@@H](CCCCNC(=N)N)C(=O)N[C@@H](CC(=O)O)C(=O)N[C@@H](Cc3c[nH]c4ccccc34)C(=O)N[C@@H](CO)C(=O)N[C@@H]([C@@H](C)O)C(=O)N3CCC[C@H]3C(=O)N3C[C@H](O)C[C@H]3C(=O)N[C@@H](Cc3c[nH]c4ccccc34)C(=O)N[C@H](C(N)=O)CSCCC5=O)nn1)C(=O)N[C@@H](CCC(N)=O)C(=O)N[C@@H](Cc1ccc(O)cc1)C(=O)N2 — Kd (Tumor necrosis factor receptor superfamily member 9; SPR): 0.043 µM
OC[C@H]1OC(O)[C@H](O)[C@@H](O)[C@@H]1O (stereo partly shown) — Kd (Hexokinase-4 (GCK, Homo sapiens, UniProt P35557); stopped-flow): 5000 µM
C[C@@H](c1ccccc1)n1cc(-c2cc(F)cc(F)c2)c(=O)[nH]c1=O — Kd (MET): 1 µM
CCCC[C@@H]1NC(=O)[C@H](Cc2ccc(O)cc2)NC(=O)[C@@H]2CCCN2C(=O)[C@H](CC(=O)O)NC(=O)[C@H](C)NC(=O)[C@H](Cc2ccccc2)NC(=O)[C@@H]2CSCCC(=O)N3CN(CN(C3)C(=O)CCSC[C@@H](C(N)=O)NC1=O)C(=O)CCSCCC(=O)N[C@@H](CC(C)(C)C)C(=O)N1CCC[C@H]1C(=O)N[C@@H](CCC(=O)O)C(=O)N[C@H](CCCCNC(=O)CCc1cn(CCOCCOCCOCCOCCOCCC(=O)N[C@H]3CSCCC(=O)N4CN5CN(C4)C(=O)CCSC[C@H](NC(=O)[C@@H](CC(=O)O)NC(=O)[C@H](Cc4cccc6ccccc46)NC(=O)[C@@H]4CCCN4C3=O)C(=O)N[C@@H](CCSC)C(=O)N[C@@H](CCCCNC(=N)N)C(=O)N[C@@H](CC(=O)O)C(=O)N[C@@H](Cc3c[nH]c4ccccc34)C(=O)N[C@@H](CO)C(=O)N[C@@H]([C@@H](C)O)C(=O)N3CCC[C@H]3C(=O)N3C[C@H](O)C[C@H]3C(=O)N[C@@H](Cc3c[nH]c4ccccc34)C(=O)N[C@H](C(N)=O)CSCCC5=O)nn1)C(=O)N1CCC[C@H]1C(=O)N[C@@H](Cc1ccc(O)cc1)C(=O)N2 — Kd (Tumor necrosis factor receptor superfamily member 9; SPR): 0.012 µM
CC(c1ccccc1)n1cc(-c2ccccn2)c(=O)[nH]c1=O (stereo not shown) — Kd (MET): 5.01 µM
CC[C@H](C)[C@H](NC(=O)[C@H](CCC(=O)O)NC(=O)[C@H](CCC(=O)O)NC(=O)[C@H](CCC(N)=O)NC(=O)[C@@H](NC(=O)[C@@H](N)CC(=O)O)[C@@H](C)CC)C(=O)N[C@@H](CC(C)C)C(=O)N[C@@H](CO)C(=O)NCC(=O)N[C@@H](CCCCN)C(=O)N[C@@H](CO)C(=O)O — Kd (USP7; ITC; pH 8): 424 µM
